Measurements published in ChEMBL document CHEMBL1156892, “Synthesis and in vitro evaluation of bisphosphonated glycopeptide prodrugs for the treatment of osteomyelitis” (Bioorg Med Chem Lett, 2010).
In brackets after ≈: the same amount, converted by molar mass.

What was measured:
Staphylococcus aureus [1] = assay: Antibacterial activity against Staphylococcus aureus ATCC 13709 in cation adjusted Mueller-Hinton broth by […] assay in presence of 50% mouse serum; assay type: functional
In short: (§1)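 MIC determination against S. aureus ATCC13709. Medium is cation-adjusted Mueller-Hinton broth, alone or supplemented with mouse, human or rat serum as specified per line.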

Oryctolagus cuniculus = species on record: Oryctolagus cuniculus; assay: Binding affinity to rabbit bone assessed as drug level bound to bone powder at 0.25 to 4 ug/ml after 24 hrs; assay type: tissue-based; conditions: Bone element
Staphylococcus aureus [2] = assay: Antibacterial activity against Staphylococcus aureus ATCC 13709 in cation adjusted Mueller-Hinton broth by […] assay; assay type: functional; in short: as §1
Staphylococcus aureus [3] = assay: Antibacterial activity against Staphylococcus aureus ATCC 13709 in cation adjusted Mueller-Hinton broth by […] assay in presence of 50% rat serum; assay type: functional; in short: as §1
Staphylococcus aureus [4] = assay: Antibacterial activity against Staphylococcus aureus ATCC 13709 in cation adjusted Mueller-Hinton broth by […] assay in presence of 50% human serum; assay type: functional; in short: as §1
Staphylococcus aureus [5] = assay: Antibacterial activity against Staphylococcus aureus ATCC 13709 in cation adjusted Mueller-Hinton broth by […] assay in presence of 50% mouse serum in absence of polysorbate-80; assay type: functional
In short: (§2)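 MIC against S. aureus ATCC13709 in cation-adjusted Mueller-Hinton broth, alone or with mouse, human or rat serum, run without polysorbate-80 in the medium.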

Staphylococcus aureus [6] = assay: Antibacterial activity against Staphylococcus aureus ATCC 13709 in cation adjusted Mueller-Hinton broth by […] assay in presence of 50% rat serum in absence of polysorbate-80; assay type: functional; in short: as §2
Staphylococcus aureus [7] = assay: Antibacterial activity against Staphylococcus aureus ATCC 13709 in cation adjusted Mueller-Hinton broth by […] assay in absence of polysorbate-80; assay type: functional; in short: as §2
Staphylococcus aureus [8] = assay: Antibacterial activity against Staphylococcus aureus ATCC 13709 in cation adjusted Mueller-Hinton broth by […] assay in presence of 50% human serum in absence of polysorbate-80; assay type: functional; in short: as §2
Streptococcus pneumoniae = assay: Antibacterial activity against Streptococcus pneumoniae ATCC 700902 by agar diffusion assay; assay type: functional
[9] = Stability in phosphate buffered saline assessed as conversion of drug to oritavancin after 24 hrs; assay type: physicochemical; conditions: buffer, BLD = below limit of detection
In short: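 Prodrugs incubated 24 h in phosphate-buffered saline. Regeneration of parent drug is expressed as % conversion. Parallel incubations were run in 50% rat or human serum diluted in PBS to assess enzymatic cleavage.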

Row | SMILES | MIC (Staphylococcus aureus [1]) [µg/mL] | Activity (Oryctolagus cuniculus) [%] | MIC (Staphylococcus aureus [2]) [µg/mL] | MIC (Staphylococcus aureus [3]) [µg/mL] | MIC (Staphylococcus aureus [4]) [µg/mL] | MIC (Staphylococcus aureus [5]) [µg/mL] | MIC (Staphylococcus aureus [6]) [µg/mL] | MIC (Staphylococcus aureus [7]) [µg/mL] | MIC (Staphylococcus aureus [8]) [µg/mL] | MIC (Streptococcus pneumoniae) [µg/mL] | Activity [9]
1 | CC(C)C[C@H](C(=O)N[C@H]1C(=O)N[C@@H](CC(N)=O)C(=O)N[C@H]2C(=O)N[C@H]3C(=O)N[C@H](C(=O)N[C@H](C(=O)O)c4cc(O)cc(O)c4-c4cc3ccc4O)[C@H](O[C@H]3C[C@](C)(N)[C@@H](O)[C@H](C)O3)c3cc(Cl)c(c(Cl)c3)Oc3cc2cc(c3O[C@H]2O[C@@H](CO)[C@@H](O)[C@H](O)[C@H]2O[C@@H]2C[C@@](C)(NCc3ccc(-c4ccc(Cl)cc4)cc3)[C@@H](O)[C@@H](C)O2)Oc2ccc(cc2Cl)[C@H]1O)N(C)C(=O)OCOC(=O)CCC(P(=O)(O)O)P(=O)(O)O | 0.5 | 96.9 | 8 (≈ 3.75 µM) | 1 | 4 | – | – | – | – | – | –
2 | CC(C)C[C@H](C(=O)N[C@H]1C(=O)N[C@@H](CC(N)=O)C(=O)N[C@H]2C(=O)N[C@H]3C(=O)N[C@H](C(=O)N[C@H](C(=O)O)c4cc(O)cc(O)c4-c4cc3ccc4O)[C@H](O[C@H]3C[C@](C)(N)[C@@H](O)[C@H](C)O3)c3cc(Cl)c(c(Cl)c3)Oc3cc2cc(c3O[C@H]2O[C@@H](CO)[C@@H](O)[C@H](O)[C@H]2O[C@@H]2C[C@@](C)(NCc3ccc(-c4ccc(Cl)cc4)cc3)[C@@H](O)[C@@H](C)O2)Oc2ccc(cc2Cl)[C@H]1O)N(C)C(=O)CCC(P(=O)(O)O)P(=O)(O)O | > 32 | 99.8 | > 32 | > 32 | > 32 | – | – | – | – | – | –
3 | CN[C@H](CC(C)C)C(=O)N[C@H]1C(=O)N[C@@H](CC(N)=O)C(=O)N[C@H]2C(=O)N[C@H]3C(=O)N[C@H](C(=O)N[C@H](C(=O)OCC(=O)NC(P(=O)(O)O)P(=O)(O)O)c4cc(O)cc(O)c4-c4cc3ccc4O)[C@H](O)c3cc(Cl)c(c(Cl)c3)Oc3cc2cc(c3O[C@H]2O[C@@H](CO)[C@@H](O)[C@H](O)[C@H]2O[C@@H]2C[C@@](C)(N)[C@@H](O)[C@@H](C)O2)Oc2ccc(cc2Cl)[C@H]1O | 16 | 96.5 | 16 (≈ 9.33 µM) | 32 | 8 | – | – | – | – | – | –
4 | CC(C)C[C@H](C(=O)N[C@H]1C(=O)N[C@@H](CC(N)=O)C(=O)N[C@H]2C(=O)N[C@H]3C(=O)N[C@H](C(=O)N[C@H](C(=O)O)c4cc(O)cc(O)c4-c4cc3ccc4O)[C@H](O[C@H]3C[C@](C)(N)[C@@H](O)[C@H](C)O3)c3cc(Cl)c(c(Cl)c3)Oc3cc2cc(c3O[C@H]2O[C@@H](CO)[C@@H](O)[C@H](O)[C@H]2O[C@@H]2C[C@@](C)(NCc3ccc(-c4ccc(Cl)cc4)cc3)[C@@H](O)[C@@H](C)O2)Oc2ccc(cc2Cl)[C@H]1O)N(C)C(=O)CC(P(=O)(O)O)P(=O)(O)O | 4 | 99.9 | 32 (≈ 15.7 µM) | 4 | 32 | – | – | – | – | – | –
5 | CN[C@H](CC(C)C)C(=O)N[C@H]1C(=O)N[C@@H](CC(N)=O)C(=O)N[C@H]2C(=O)N[C@H]3C(=O)N[C@H](C(=O)N[C@H](C(=O)O)c4cc(O)cc(O)c4-c4cc3ccc4O)[C@H](O[C@H]3C[C@](C)(N)[C@@H](O)[C@H](C)O3)c3ccc(c(Cl)c3)Oc3cc2cc(c3O[C@@H]2O[C@H](CO)[C@@H](O)[C@H](O)[C@H]2O[C@H]2C[C@](C)(NCc3ccc(-c4ccc(Cl)cc4)cc3)[C@@H](O)[C@H](C)O2)Oc2ccc(cc2Cl)[C@H]1O [ORITAVANCIN] | – | – | – | – | – | 2 | 0.25 | 0.5 (≈ 0.279 µM) | 1 | 0.001 (≈ 0.000558 µM) | –
6 | CN[C@H](CC(C)C)C(=O)N[C@H]1C(=O)N[C@@H](CC(N)=O)C(=O)N[C@H]2C(=O)N[C@H]3C(=O)N[C@H](C(=O)N[C@H](C(=O)OCC(=O)Nc4ccc(CC(P(=O)(O)O)P(=O)(O)O)cc4)c4cc(O)cc(O)c4-c4cc3ccc4O)[C@H](O[C@H]3C[C@](C)(N)[C@@H](O)[C@H](C)O3)c3cc(Cl)c(c(Cl)c3)Oc3cc2cc(c3O[C@H]2O[C@@H](CO)[C@@H](O)[C@H](O)[C@H]2O[C@@H]2C[C@@](C)(NCc3ccc(-c4ccc(Cl)cc4)cc3)[C@@H](O)[C@@H](C)O2)Oc2ccc(cc2Cl)[C@H]1O | 8 | – | > 32 | 8 | > 32 | – | – | – | – | – | –
7 | CN[C@H](CC(C)C)C(=O)N[C@H]1C(=O)N[C@@H](CC(N)=O)C(=O)N[C@H]2C(=O)N[C@H]3C(=O)N[C@H](C(=O)N[C@H](C(=O)OCC(=O)NC(P(=O)(O)O)P(=O)(O)O)c4cc(O)cc(O)c4-c4cc3ccc4O)[C@H](O[C@H]3C[C@](C)(N)[C@@H](O)[C@H](C)O3)c3cc(Cl)c(c(Cl)c3)Oc3cc2cc(c3O[C@H]2O[C@@H](CO)[C@@H](O)[C@H](O)[C@H]2O[C@@H]2C[C@@](C)(NCc3ccc(-c4ccc(Cl)cc4)cc3)[C@@H](O)[C@@H](C)O2)Oc2ccc(cc2Cl)[C@H]1O | 2 | 97.6 | 16 (≈ 7.77 µM) | 2 | 32 | – | – | – | – | – | –
8 | CC(C)C[C@H](C(=O)N[C@H]1C(=O)N[C@@H](CC(N)=O)C(=O)N[C@H]2C(=O)N[C@H]3C(=O)N[C@H](C(=O)N[C@H](C(=O)O)c4cc(O)cc(O)c4-c4cc3ccc4O)[C@H](O[C@H]3C[C@](C)(N)[C@@H](O)[C@H](C)O3)c3cc(Cl)c(c(Cl)c3)Oc3cc2cc(c3O[C@H]2O[C@@H](CO)[C@@H](O)[C@H](O)[C@H]2O[C@@H]2C[C@@](C)(NCc3ccc(-c4ccc(Cl)cc4)cc3)[C@@H](O)[C@@H](C)O2)Oc2ccc(cc2Cl)[C@H]1O)N(C)C(=O)OCOC(=O)CCCC(P(=O)(O)O)P(=O)(O)O | 32 | 99.9 | 32 (≈ 14.9 µM) | 32 | > 32 | – | – | – | – | – | BLD
9 | CN[C@H](CC(C)C)C(=O)N[C@H]1C(=O)N[C@@H](CC(N)=O)C(=O)N[C@H]2C(=O)N[C@H]3C(=O)N[C@H](C(=O)N[C@H](C(=O)OCC(=O)Nc4ccc(CC(P(=O)(O)O)P(=O)(O)O)cc4)c4cc(O)cc(O)c4-c4cc3ccc4O)[C@H](O)c3cc(Cl)c(c(Cl)c3)Oc3cc2cc(c3O[C@H]2O[C@@H](CO)[C@@H](O)[C@H](O)[C@H]2O[C@@H]2C[C@@](C)(N)[C@@H](O)[C@@H](C)O2)Oc2ccc(cc2Cl)[C@H]1O | 16 | 96.7 | 16 (≈ 8.86 µM) | 32 | 16 | – | – | – | – | – | –
